Assay results from different studies.
Each line is one published result; the experiments were not run side by side.
Target: Sodium-dependent serotonin transporter (SLC6A4, Homo sapiens, UniProt P31645)

Compound	read-out	mode	technique	cell line	concentration	inhibition [%]
COc1cc(NC(C)=O)c(Cl)cc1C(=O)Nc1nccs1	cell-free assay	–	–	–	10 µM	-12.3
O=C1N=C(N2CCCCN2)S/C1=C\c1ccc(F)cc1O	ligand displacement	–	radioligand	–	10 µM	< 10
N#Cc1cc(Cn2c(N3CCCC3)nc3ccccc32)ccc1F	ligand displacement	–	–	–	10 µM	-16.9
CCN(CC)c1ccc(C2Nc3ccc(C(=O)c4ccccc4)cc3NC3=C2C(=O)CC(C)(C)C3)cc1 (stereo not shown)	ligand displacement	–	radioligand	–	10 µM	57
CN1CCN(CCCOc2ccc(=O)n(-c3ccc(Cl)c(Cl)c3)n2)CC1	ligand displacement	–	–	–	1 µM	21.7
CN(C)CCCN1c2ccccc2CCc2ccccc21	transporter uptake	inhibitor	radiometric	COS-7	4 nM	19.6
O=C(c1ccc(Cl)cc1)N(Cc1ccccc1)C1CCCCC1	cell-free assay	–	–	–	10 µM	-7.1
CCN(Cc1ccccc1C(F)(F)F)C(=O)C1CCN(S(=O)(=O)c2ccc3[nH]ncc3c2)CC1	ligand displacement	–	radioligand	–	10 µM	2
COc1ccc(-n2nc(OCCCN3CCCCC3)ccc2=O)cc1	ligand displacement	–	–	–	1 µM	43.6
CCCNc1nc2ccccc2n1Cc1ccc(Cl)cc1	ligand displacement	–	–	–	10 µM	-8.27
